ChEMBL document CHEMBL1938262, “A specific protein disorder catalyzer of HIV-1 Nef” (Bioorg Med Chem, 2011)
pEC50, pIC50: −log10 of the molar value. Calls of active or inactive are those of the source. No cut-off for these calls is given here.

Legend:
[1] = Solubility of the compound; assay type: physicochemical
[2] = Inhibition of HIV1 Nef (56-206)/SH3 domain of GST-Hck expressed in Escherichia coli BL21 DE3 complex formation at […] after 1 hr by high-mass MALDI TOF analysis
In short: (§1)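 Nef core (56–206) and Hck SH3 were expressed in E. coli BL21 DE3 as GST fusions, thrombin-cleaved and gel-filtered. Nef was preincubated 1 h at rt with compound from DMSO stocks (up to 5 mM stock), then SH3-Hck was added for 1 h at rt. Samples were cross-linked 1 h, mixed with sinapinic acid matrix and analysed by high-mass MALDI-TOF in triplicate. IC50 comes from % complex versus log concentration.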

[3] = Inhibition of HIV1 Nef (56-206)/SH3 domain of GST-Hck expressed in Escherichia coli BL21 DE3 complex formation after 1 hr by high-mass MALDI TOF analysis; in short: as §1
[4] = Induction of HIV1 GST-Nef-mVenus proteolysis after 30 mins preincubation measured after 60 mins by cleavage enzyme-cytometric bead array method in presence of HIV1 protease; design: species or system Human immunodeficiency virus 1
In short: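 CE-CBA: a GST-Nef-mVenus reporter is immobilized on anti-GST antibody beads and cleaved by HIV protease. Cleavage is followed as loss of bead fluorescence by flow cytometry. Values are normalized to the DMSO control (0% cleavage) and intrinsic bead fluorescence (100%). Relative EC50 is reported as mean ± SEM of three independent experiments.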

[5] = Cytotoxicity against african green monkey COS7 cells assessed as cell viability up to 40 uM after 70 hrs; assay type: cell-based, COS-7; conditions: chlorocebus aethiops, read-out: Activity
[6] = tested on: Protein Nef (Human immunodeficiency virus type 1); assay: Decrease in aggregation temperature of HIV1 His-tagged Nef at 10 to 200 uM by thermal protein denaturation assay (reference value: 58.83 +/- 0.25 degC)

| Compound | solubility [1] | inhibition [2] | pIC50 [3] | pEC50 [4] | viability at 70 h [5] [%] | T [6] [°C] |
| --- | --- | --- | --- | --- | --- | --- |
| COC(=O)c1cccc(NC(=O)COc2ccc(-c3ccc(C(C)(C)C)cc3)cc2)c1 | Insoluble | – | – | – | – | – |
| CC(C)(C)c1ccc(OCC(=O)Nc2cccc(C(=O)O)c2)cc1 | – | Active | < 4.30 | 3.96 | 86.6 | 50.3 |
| CC(C)(C)c1ccc(-c2ccc(OCC(=O)Nc3cccc(C(=O)O)c3)cc2)cc1 | Insoluble | Active | 4.80 | 4.46 | 73 | – |
